CHT allo act: CHT positive allosteric modulators, primary screen, cell-based, membrane potential dye, choline EC20; High affinity choline transporter 1 (Homo sapiens), Q9GZV3; CHT-expressing cells; active compounds read high; LV-AA mutant CHT in HEK293 cells; B-score at 10 µM; 0.49% of 310,000 active;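 active means initial fluorescence not abnormally high and integrated response B-score, plate-corrected, over 3 SD above library mean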
Target sequence (Q9GZV3 whole entry, looked up): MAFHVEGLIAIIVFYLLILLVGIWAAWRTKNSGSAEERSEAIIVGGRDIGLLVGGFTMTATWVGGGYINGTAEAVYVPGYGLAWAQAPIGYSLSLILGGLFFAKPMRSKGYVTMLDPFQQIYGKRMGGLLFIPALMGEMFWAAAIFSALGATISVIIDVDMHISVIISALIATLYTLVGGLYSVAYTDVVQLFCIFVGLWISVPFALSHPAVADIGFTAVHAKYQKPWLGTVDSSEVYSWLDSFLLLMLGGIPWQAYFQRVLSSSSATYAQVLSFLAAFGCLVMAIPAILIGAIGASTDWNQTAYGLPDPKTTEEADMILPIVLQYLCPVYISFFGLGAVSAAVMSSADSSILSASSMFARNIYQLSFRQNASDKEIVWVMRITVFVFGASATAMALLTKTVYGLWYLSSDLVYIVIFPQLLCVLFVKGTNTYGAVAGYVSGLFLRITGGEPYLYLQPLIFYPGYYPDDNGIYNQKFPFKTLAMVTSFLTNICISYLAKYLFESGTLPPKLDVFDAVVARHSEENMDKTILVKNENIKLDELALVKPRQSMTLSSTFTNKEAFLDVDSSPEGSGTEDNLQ
proCasp3 act: activators of human procaspase-3 D3A mutant, primary screen, biochemical, absorbance, PC-3 D3A mutant, single concentration. 0.11% of 330,000 active. recombinant procaspase-3 D3A, Ac-DEVD-pNA absorbance 405 nm. activation, % at 8.5 µM. AID 463141, 2010;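 active means activation above the mean of all tested compounds plus 3 SD, cut at about 21% in these data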;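 further: 0% = DMSO alone and 100% = DMSO wells spiked with extra 5 µM PC-3 D3A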
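Assay system: Procaspase-3 D3A mutant, all three cleavage aspartates alanine. Buffer or medium: Zinc-free HEPES saline buffer with Triton X-100. Times: 1 h compound preincubation, 2 h substrate hydrolysis at 25 °C. Measured by: 405 nm absorbance of p-nitroaniline, reads at 0 and 120 min. Read-out basis: percent activation relative to control range. Replicates: singlicate.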
CHT inh: inhibitors of human choline transporter CHT | High affinity choline transporter 1 (Homo sapiens), Q9GZV3 | CHT-expressing cells, membrane potential dye, choline response; active compounds read low | B-score at 10 µM | 0.86% of 310,000 active;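 active means B-score over 3 SD under the library average, and starting fluorescence ratio not unusually high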;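 further: choline stimulus applied at its EC90 after an EC20 pre-addition; B-score computed on integrated fluorescence ratio after choline addition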
proCasp7 act: procaspase-7 activators, primary screen, counter-screen for procaspase-3 activator project, biochemical, absorbance, HTS, human. Caspase-7 (Homo sapiens), P55210. recombinant procaspase-7, Ac-DEVD-pNA absorbance 405 nm; D23A/D198A/D206A triple mutant, cannot self-cleave; scale: DMSO 0, 5 µM enzyme 100. activation, % at 8.5 µM. 0.093% of 330,000 active;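 active means percent activation above the screen-wide mean plus 3 SD, cut at about 25% in these data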
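signal = Epi-absorbance of released pNA at 405 nm, two timepoints | assay system = Uncleavable procaspase-7 mutant enzyme | reagent = Ac-DEVD-pNA substrate, 400 µM as added | times = 1 h enzyme–compound preincubation and 2 h substrate reaction, both 25 °C | benchmarks = low DMSO alone, high DMSO plus 5 µM PC-7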
CHT act confirm: CHT activators, confirmation, cell-based, membrane potential dye, duplicate | activation, % at 10 µM | 91% of 2,500 active | CHT-expressing cells, membrane potential dye fluorescence (FDSS); % of choline EC20–EC90 response window; HEK293 expressing CHT LV-AA mutant; choline added at its EC20 | AID 504833, 2011 | shares compounds with CHT allo act;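 active means primary screen active, with duplicate mean activation above negative control mean plus 3 SD, cut at about 11% in these data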
HEK293 MP dye: membrane potential response in parental HEK293 cells, counter-screen for CHT activator project, cell-based, membrane potential dye; 62% of 2,500 active; ratio readout change at 10 µM, hits read low; shares compounds with CHT allo act; AID 623908, 2012; membrane potential dye fluorescence (FDSS); measured after EC20 choline addition;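 active means duplicate-averaged ratio beyond 3 SD from buffer wells, up or down, though filed actives are nearly all decreases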
* hit, by the source's call. Sampled rows, rich in hits. Any-hit rate of the full collection: about 1.3%.

`Cc1ccc2nc(C)cc(Nc3ccc4c(c3)OCCO4)c2c1` gave CHT allo act inactive, proCasp3 act -3, CHT inh inactive, proCasp7 act -3, CHT act confirm 21* and HEK293 MP dye -44*.
Screening C=CCn1c(SCc2c(C)noc2C)nc2ccccc2c1=O returned CHT allo act 6.6*, proCasp3 act 8, CHT inh inactive, proCasp7 act -1, CHT act confirm 27* and HEK293 MP dye inactive.
For Cn1c(=O)c2c(ncn2CC(=O)N/N=C/C=C\c2ccccc2[N+](=O)[O-])n(C)c1=O the results were CHT allo act inactive, proCasp3 act 5, CHT inh inactive and proCasp7 act -5.
COc1ccccc1C(CNc1ncnc2sc(C)c(C)c12)N(C)C (stereo unspecified) was read as CHT allo act inactive, proCasp3 act -1, CHT inh inactive, proCasp7 act 11, CHT act confirm 54* and HEK293 MP dye -52*.
`Cc1cccc(NC(=S)N=Nc2c(O)[nH]c3ccccc23)c1` gave CHT allo act 9.5*, proCasp3 act 14, CHT inh inactive, proCasp7 act 0, CHT act confirm 8 and HEK293 MP dye inactive.
Screening CCn1cc(Cl)c(C(=O)Nc2nc3ccccc3n2CCN2CCCCC2)n1 returned CHT allo act 9.6*, proCasp3 act 5, CHT inh inactive, proCasp7 act -1, CHT act confirm 53* and HEK293 MP dye -67*.
COC(=O)[C@]1(Cc2ccccc2)N[C@H](CN(C)S(=O)(=O)c2ccc(-c3ccccc3)cc2)[C@@H]2C(=O)N(C)C(=O)[C@@H]21 was read as proCasp3 act 8 and proCasp7 act 3.
CCOC(=O)c1sc2nc3n(c(=O)c2c1C)CCC3 was read as CHT allo act inactive, proCasp3 act 5, CHT inh inactive and proCasp7 act 6.
For O=C(COc1ccccc1)NCC(c1ccco1)N1CCN(c2ccc(F)cc2)CC1 (stereo unspecified) the results were CHT allo act inactive, proCasp3 act 7, CHT inh inactive, proCasp7 act 8, CHT act confirm 13* and HEK293 MP dye inactive.
Cc1ccc(-c2c(C(=O)N(C)Cc3ccccc3)oc(=O)c3ccccc23)cc1 was read as CHT allo act inactive, proCasp3 act 5, CHT inh inactive, proCasp7 act -5, CHT act confirm 32* and HEK293 MP dye inactive.
For CC(C)Oc1ccc(-c2nc(NCC3CCCO3)c3ccccc3n2)cc1 (stereo unspecified) the results were CHT allo act inactive, proCasp3 act -2, CHT inh inactive and proCasp7 act -1.
`COc1cc(-c2nc3cccc(C)n3c2NCC2CCCO2)ccc1O` (stereo unspecified) gave CHT allo act 6.7*, proCasp3 act -2, CHT inh inactive, proCasp7 act 0, CHT act confirm 36* and HEK293 MP dye -40*.
Screening N=c1n(CCO)c2ccccc2n1CCN1CCCCC1 returned CHT allo act inactive, proCasp3 act 1, CHT inh inactive, proCasp7 act -1, CHT act confirm 35* and HEK293 MP dye -34*.
CC1(C)C(=O)Nc2ccccc2N1C(=O)COC(=O)c1ccc(Cl)c(S(=O)(=O)NCc2ccccc2)c1 was read as CHT allo act inactive, proCasp3 act 4, CHT inh inactive, proCasp7 act 9, CHT act confirm 12* and HEK293 MP dye inactive.
`COc1ccc(C(=O)C(C)[n+]2ccc(C)c3ccccc32)cc1[N+](=O)[O-]` (stereo unspecified) gave CHT allo act 6.5*, proCasp3 act 2, CHT inh inactive, proCasp7 act 6, CHT act confirm 43* and HEK293 MP dye -40*.
`CCCCCCCCCCC[N+](C)(C)CC/C=C1/c2ccccc2Sc2ccc(Cl)cc21` gave CHT allo act inactive, proCasp3 act -7, CHT inh inactive and proCasp7 act 1.
For Cc1ccc(C(CCNC(C)c2cccs2)c2ccco2)cc1 (stereo unspecified) the results were CHT allo act inactive, proCasp3 act -6, CHT inh inactive, proCasp7 act 5, CHT act confirm 12* and HEK293 MP dye inactive.
O=C(COC(=O)c1cc(S(=O)(=O)N2CCCCC2)ccc1N1CCOCC1)c1ccc(F)cc1 was read as CHT allo act inactive, proCasp3 act 4, CHT inh inactive and proCasp7 act -1.
For O=C(C[n+]1cc(Br)cc(Br)c1)c1ccc(-c2ccccc2)cc1 the results were CHT allo act inactive, proCasp3 act 0, CHT inh inactive and proCasp7 act -9.
Screening Cc1ccc(S(=O)(=O)N(C)C)cc1NS(=O)(=O)c1ccc(Cl)s1 returned CHT allo act inactive, proCasp3 act -7, CHT inh inactive and proCasp7 act 9.
`CCCCS(=O)(=O)Nc1ccc(C)cn1` gave CHT allo act inactive, proCasp3 act -9, CHT inh inactive and proCasp7 act -1.
CCOc1ccccc1CNCCNC(=O)c1nonc1N was read as CHT allo act inactive, proCasp3 act 2, CHT inh inactive and proCasp7 act 9.
Cc1ccc(C(=O)C[n+]2ccccc2)cc1 was read as CHT allo act inactive and CHT inh inactive.
`COc1ccc(Nc2c(-c3ccco3)nc3cccc(C)n23)cc1` gave CHT allo act inactive, proCasp3 act 1, CHT inh inactive and proCasp7 act -7.
For COCCNc1c2c(nc3ccccc13)CCC2 the results were CHT allo act inactive, proCasp3 act 2, CHT inh inactive, proCasp7 act 3, CHT act confirm 44* and HEK293 MP dye -40*.
Screening Cc1onc(-c2ccccc2)c1C(=O)OCCOc1cccc(Cl)c1 returned CHT allo act inactive, proCasp3 act -3, CHT inh inactive and proCasp7 act 11.
